{
  "source": "ChEMBL document CHEMBL1134636",
  "about": "“Structure-activity studies on nociceptin analogues: ORL1 receptor binding and biological activity of cyclic disulfide-containing analogues of nociceptin peptides” (J Med Chem, 2001)",
  "key": {"Nociceptin receptor [1]": {"target": "T1, Nociceptin receptor (Homo sapiens, UniProt P41146)", "T1 sequence (P41146 whole entry)": "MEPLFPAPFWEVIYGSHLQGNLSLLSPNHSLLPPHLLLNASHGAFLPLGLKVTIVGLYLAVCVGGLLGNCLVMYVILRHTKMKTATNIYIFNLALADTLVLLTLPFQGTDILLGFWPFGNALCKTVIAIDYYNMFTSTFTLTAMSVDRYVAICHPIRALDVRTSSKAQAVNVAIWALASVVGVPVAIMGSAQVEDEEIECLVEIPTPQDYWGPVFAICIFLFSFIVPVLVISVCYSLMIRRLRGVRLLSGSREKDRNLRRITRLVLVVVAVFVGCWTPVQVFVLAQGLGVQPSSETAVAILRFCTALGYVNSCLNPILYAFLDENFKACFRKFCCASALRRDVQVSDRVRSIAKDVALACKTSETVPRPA", "experiment": "Efficacy for human ORL1 receptor expressing HEK293 cells", "type": "functional, cell-based", "outline": "(§1)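 Membranes from HEK-293 cells expressing human ORL1 (10 μg) were incubated for 30 min at 24 °C with peptides (0.01 nM to 10 μM) in 20 mM HEPES pH 7.4 with 100 mM NaCl, 10 mM MgCl₂, 1 mM EDTA, 5 μM GDP and 400 pM [³⁵S]GTPγS. Binding was read with WGA-coated SPA beads.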"}, "Nociceptin receptor [2]": {"target": "T1, Nociceptin receptor", "experiment": "Efficacy for human ORL1 receptor expressing HEK293 cell membrane", "type": "functional, cell-based", "outline": "as §1"}, "Nociceptin receptor [3]": {"target": "T1, Nociceptin receptor", "experiment": "Displacement of [3H]NC from human ORL1 receptor expressing HEK293 cell membrane", "type": "cell membranes"}},
  "note": "Peptide text beside a SMILES is read from it.",
  "data": [
    {"smiles": "C[C@H](NC(=O)[C@H](CS)NC(=O)[C@H](CCCCN)NC(=O)[C@H](CCCN=C(N)N)NC(=O)[C@H](C)NC(=O)[C@H](CS)NC(=O)[C@@H](NC(=O)[C@H](Cc1ccccc1)NC(=O)CNC(=O)CNC(=O)[C@@H](N)Cc1ccccc1)[C@@H](C)O)C(=O)N[C@@H](CCCN=C(N)N)C(=O)N[C@@H](CCCCN)C(N)=O", "note": "(H-FGGFTCARKCARK-NH2)", "values": [
      {"measurement": "EC50", "setting": "Nociceptin receptor [1]", "result": 29.7, "unit": "nM"},
      {"measurement": "Emax", "setting": "Nociceptin receptor [2]", "result": 94, "unit": "%"},
      {"measurement": "IC50", "setting": "Nociceptin receptor [3]", "result": 3.03, "unit": "nM"}
    ]}
  ]
}
